Data published in ChEMBL document CHEMBL5058577, “EUbOPEN Chemogenomics Library 2 (Multiplex)” (2022).

Test system: Fibroblast
Assay: Multiplex assay against human fibroblast
Assay type: toxicity, cell-based
How it was run: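 Compound was added to live cells that had been stained at seeding with Hoechst33342, BioTracker Green Microtubule Cytoskeleton Dye, MitoTracker Red and Annexin V Alexa Fluor 680, and imaging followed on a CQ1 microscope at 37°C and 5% CO2. CellPathfinder machine-learning gating divided cells into Hoechst high-intensity objects or normal cells, normal cells into healthy, pyknosed or fragmented nuclei, and pyknosed cells into mitotic or apoptotic. Tubulin, mitochondrial-mass and membrane-permeability phenotypes are per cents of healthy-nucleus cells.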

[1] = 12 h, 1 µM, compound concentration 1 uM, replicate 1
[2] = 12 h, 1 µM, compound concentration 1 uM, replicate 2
[3] = 12 h, 10 µM, compound concentration 10 uM, replicate 1
[4] = 12 h, 10 µM, compound concentration 10 uM, replicate 2
[5] = 24 h, 1 µM, compound concentration 1 uM, replicate 1
[6] = 24 h, 1 µM, compound concentration 1 uM, replicate 2
[7] = 24 h, 10 µM, compound concentration 10 uM, replicate 1
[8] = 24 h, 10 µM, compound concentration 10 uM, replicate 2
[9] = 48 h, 1 µM, compound concentration 1 uM, replicate 1
[10] = 48 h, 1 µM, compound concentration 1 uM, replicate 2
[11] = 48 h, 10 µM, compound concentration 10 uM, replicate 1
[12] = 48 h, 10 µM, compound concentration 10 uM, replicate 2

With COC[C@@H](c1ccc(C(F)(F)F)cc1)N1CCN(C2(C)CCN(C(=O)c3c(C)ncnc3C)CC2)C[C@@H]1C.O=C(O)/C=C\C(=O)O [VICRIVIROC MALEATE] the “Population Apoptotic (%)” value [1] was 36%, the “Population Fragmented Nuclei (%)” value [1] was 23% and the “Population Healthy Nuclei (%)” value [1] was 53%. The “Population Hoechst High Intensity Objects (%)” value [1] was 4%, the “Population Membrane Permeable-Phenotype (%)” value [1] was 2% and the “Population Mitochondria Different-Phenotype (%)” value [1] was 11%. For the same compound, the “Population Mitotic Cells (%)” value [1] was 63%, the “Population Normal (%)” value [1] was 95% and the “Population Pyknosed Nuclei (%)” value [1] was 22%. The “Population Tubulin-Different-Phenotype (%)” value [1] was 16%, the “Total Cell Count” value [1] was 138 and the “Population Healthy Nuclei (%)” value [2] was 51%. For the same compound, the “Population Membrane Permeable-Phenotype (%)” value [2] was 5%, the “Population Mitochondria Different-Phenotype (%)” value [2] was 13% and the “Population Pyknosed Nuclei (%)” value [2] was 25%. For the same compound, the “Population Tubulin-Different-Phenotype (%)” value [2] was 41%, the “Total Cell Count” value [2] was 190 and the “Population Apoptotic (%)” value [3] was 58%. The “Population Fragmented Nuclei (%)” value [3] was 26%, the “Population Healthy Nuclei (%)” value [3] was 59% and the “Population Hoechst High Intensity Objects (%)” value [3] was 17%. The “Population Membrane Permeable-Phenotype (%)” value [3] was 2%, the “Population Mitochondria Different-Phenotype (%)” value [3] was 4% and the “Population Mitotic Cells (%)” value [3] was 41%. The “Population Normal (%)” value [3] was 82%, the “Population Pyknosed Nuclei (%)” value [3] was 14% and the “Population Tubulin-Different-Phenotype (%)” value [3] was 45%. For the same compound, the “Total Cell Count” value [3] was 208, the “Population Apoptotic (%)” value [4] was 33% and the “Population Fragmented Nuclei (%)” value [4] was 48%. For the same compound, the “Population Healthy Nuclei (%)” value [4] was 33%, the “Population Hoechst High Intensity Objects (%)” value [4] was 20% and the “Population Membrane Permeable-Phenotype (%)” value [4] was 12%. The “Population Mitotic Cells (%)” value [4] was 66%, the “Population Normal (%)” value [4] was 79% and the “Population Pyknosed Nuclei (%)” value [4] was 18%. For the same compound, the “Population Tubulin-Different-Phenotype (%)” value [4] was 67%, the “Total Cell Count” value [4] was 186 and the “Population Apoptotic (%)” value [5] was 66%. The “Population Fragmented Nuclei (%)” value [5] was 21%, the “Population Healthy Nuclei (%)” value [5] was 57% and the “Population Hoechst High Intensity Objects (%)” value [5] was 3%. For the same compound, the “Population Membrane Permeable-Phenotype (%)” value [5] was 1%, the “Population Mitochondria Different-Phenotype (%)” value [5] was 7% and the “Population Mitotic Cells (%)” value [5] was 33%. For the same compound, the “Population Normal (%)” value [5] was 96%, the “Population Pyknosed Nuclei (%)” value [5] was 20% and the “Population Tubulin-Different-Phenotype (%)” value [5] was 18%. The “Total Cell Count” value [5] was 138, the “Population Apoptotic (%)” value [6] was 30% and the “Population Fragmented Nuclei (%)” value [6] was 28%. For the same compound, the “Population Healthy Nuclei (%)” value [6] was 50%, the “Population Membrane Permeable-Phenotype (%)” value [6] was 8% and the “Population Mitochondria Different-Phenotype (%)” value [6] was 20%. The “Population Mitotic Cells (%)” value [6] was 69%, the “Population Pyknosed Nuclei (%)” value [6] was 21% and the “Population Tubulin-Different-Phenotype (%)” value [6] was 41%. The “Total Cell Count” value [6] was 204, the “Population Apoptotic (%)” value [7] was 73% and the “Population Fragmented Nuclei (%)” value [7] was 23%. The “Population Healthy Nuclei (%)” value [7] was 64%, the “Population Hoechst High Intensity Objects (%)” value [7] was 12% and the “Population Membrane Permeable-Phenotype (%)” value [7] was 0%. The “Population Mitochondria Different-Phenotype (%)” value [7] was 5%, the “Population Mitotic Cells (%)” value [7] was 26% and the “Population Normal (%)” value [7] was 87%. The “Population Pyknosed Nuclei (%)” value [7] was 11%, the “Population Tubulin-Different-Phenotype (%)” value [7] was 42% and the “Total Cell Count” value [7] was 196. For the same compound, the “Population Apoptotic (%)” value [8] was 42%, the “Population Fragmented Nuclei (%)” value [8] was 46% and the “Population Healthy Nuclei (%)” value [8] was 39%. For the same compound, the “Population Hoechst High Intensity Objects (%)” value [8] was 21%, the “Population Membrane Permeable-Phenotype (%)” value [8] was 8% and the “Population Mitochondria Different-Phenotype (%)” value [8] was 12%. The “Population Mitotic Cells (%)” value [8] was 57%, the “Population Normal (%)” value [8] was 78% and the “Population Pyknosed Nuclei (%)” value [8] was 14%. For the same compound, the “Population Tubulin-Different-Phenotype (%)” value [8] was 60%, the “Total Cell Count” value [8] was 183 and the “Population Apoptotic (%)” value [9] was 59%. For the same compound, the “Population Fragmented Nuclei (%)” value [9] was 21%, the “Population Healthy Nuclei (%)” value [9] was 56% and the “Population Hoechst High Intensity Objects (%)” value [9] was 3%. The “Population Membrane Permeable-Phenotype (%)” value [9] was 0%, the “Population Mitochondria Different-Phenotype (%)” value [9] was 7% and the “Population Mitotic Cells (%)” value [9] was 40%. The “Population Normal (%)” value [9] was 96%, the “Population Pyknosed Nuclei (%)” value [9] was 21% and the “Population Tubulin-Different-Phenotype (%)” value [9] was 34%. The “Total Cell Count” value [9] was 127, the “Population Apoptotic (%)” value [10] was 53% and the “Population Fragmented Nuclei (%)” value [10] was 33%. The “Population Healthy Nuclei (%)” value [10] was 50%, the “Population Hoechst High Intensity Objects (%)” value [10] was 5% and the “Population Membrane Permeable-Phenotype (%)” value [10] was 9%. The “Population Mitochondria Different-Phenotype (%)” value [10] was 19%, the “Population Mitotic Cells (%)” value [10] was 46% and the “Population Normal (%)” value [10] was 95%. For the same compound, the “Population Pyknosed Nuclei (%)” value [10] was 15%, the “Population Tubulin-Different-Phenotype (%)” value [10] was 58% and the “Total Cell Count” value [10] was 180. The “Population Apoptotic (%)” value [11] was 73%, the “Population Fragmented Nuclei (%)” value [11] was 23% and the “Population Healthy Nuclei (%)” value [11] was 65%. For the same compound, the “Population Hoechst High Intensity Objects (%)” value [11] was 14%, the “Population Membrane Permeable-Phenotype (%)” value [11] was 0% and the “Population Mitochondria Different-Phenotype (%)” value [11] was 5%. The “Population Mitotic Cells (%)” value [11] was 26%, the “Population Normal (%)” value [11] was 85% and the “Population Pyknosed Nuclei (%)” value [11] was 10%. The “Population Tubulin-Different-Phenotype (%)” value [11] was 48%, the “Total Cell Count” value [11] was 206 and the “Population Apoptotic (%)” value [12] was 53%. The “Population Fragmented Nuclei (%)” value [12] was 54%, the “Population Healthy Nuclei (%)” value [12] was 35% and the “Population Hoechst High Intensity Objects (%)” value [12] was 20%. For the same compound, the “Population Membrane Permeable-Phenotype (%)” value [12] was 9%, the “Population Mitochondria Different-Phenotype (%)” value [12] was 10% and the “Population Mitotic Cells (%)” value [12] was 46%. The “Population Normal (%)” value [12] was 79%, the “Population Pyknosed Nuclei (%)” value [12] was 9% and the “Population Tubulin-Different-Phenotype (%)” value [12] was 61%. The “Total Cell Count” value [12] was 193.
